Experiments:
Type in all cases: functional
Homo sapiens [1] = organism: Homo sapiens; test: Sensory evaluation was done at a concentration of 615 p.p.m. against property of bitterness.
Summary of the method: (§1)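 Aqueous sample solutions were tasted at about pH 7, so carboxylic acids were in ionized form.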

Homo sapiens [2] = organism: Homo sapiens; test: Sensory evaluation was done at a concentration of 615 p.p.m. against property of sweetness.; summary of the method: as §1
Homo sapiens [3] = organism: Homo sapiens; test: Sensory evaluation was done for sweetness at a concentration of 615 p.p.m. against compound potency calculated on a molar basis.
Summary of the method: (§2)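 Sweetness tasted in solutions held near pH ~7, so carboxylic acids are ionized. Potency is reported two ways: on a weight basis (Pw) and on a molar basis (Pm).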

Homo sapiens [4] = organism: Homo sapiens; test: Sensory evaluation was done at a concentration of 615 p.p.m. against other properties.; summary of the method: as §1
Homo sapiens [5] = organism: Homo sapiens; test: Sensory evaluation was done for sweetness at a concentration of 615 p.p.m. against compound potency calculated on weight basis.; summary of the method: as §2
Homo sapiens [6] = organism: Homo sapiens; test: Sensory evaluation was done for sweetness at a concentration of 615 p.p.m. against sample intensity relative to 10% sucrose.; summary of the method: as §2
Homo sapiens [7] = organism: Homo sapiens; test: Sensory evaluation was done for sweetness at a concentration of 650 p.p.m. against compound potency calculated on a molar basis.; summary of the method: as §2
Homo sapiens [8] = organism: Homo sapiens; test: Sensory evaluation was done at a concentration of 650 p.p.m. against property of bitterness.; summary of the method: as §1
Homo sapiens [9] = organism: Homo sapiens; test: Sensory evaluation was done at a concentration of 650 p.p.m. against other properties.; summary of the method: as §1
Homo sapiens [10] = organism: Homo sapiens; test: Sensory evaluation was done for sweetness at a concentration of 650 p.p.m. against sample intensity relative to 10% sucrose.; summary of the method: as §2
Homo sapiens [11] = organism: Homo sapiens; test: Sensory evaluation was done for sweetness at a concentration of 650 p.p.m. against compound potency calculated on weight basis.; summary of the method: as §2
Homo sapiens [12] = organism: Homo sapiens; test: Sensory evaluation was done at a concentration of 650 p.p.m. against property of sweetness.; summary of the method: as §1
Homo sapiens [13] = organism: Homo sapiens; test: Sensory evaluation was done for sweetness at a concentration of 1000 p.p.m. against compound potency calculated on weight basis.
Summary of the method: (§3)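 Solutions were tasted at about pH 7. Sweetness potency was expressed two ways: Pw, calculated on a weight basis, and Pm, calculated on a molar basis.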

Homo sapiens [14] = organism: Homo sapiens; test: Sensory evaluation was done for sweetness at a concentration of 1000 p.p.m. against sample intensity relative to 10% sucrose.; summary of the method: as §1
Homo sapiens [15] = organism: Homo sapiens; test: Sensory evaluation was done at a concentration of 1000 p.p.m. against other properties.; summary of the method: as §1
Homo sapiens [16] = organism: Homo sapiens; test: Sensory evaluation was done for sweetness at a concentration of 1000 p.p.m. against compound potency calculated on a molar basis.; summary of the method: as §3
Homo sapiens [17] = organism: Homo sapiens; test: Sensory evaluation was done at a concentration of 1000 p.p.m. against property of bitterness.; summary of the method: as §1
Homo sapiens [18] = organism: Homo sapiens; test: Sensory evaluation was done at a concentration of 1000 p.p.m. against property of sweetness.; summary of the method: as §1
Homo sapiens [19] = organism: Homo sapiens; test: Sensory evaluation was done at a concentration of 750 p.p.m. against property of sweetness.; summary of the method: as §1
Homo sapiens [20] = organism: Homo sapiens; test: Sensory evaluation was done at a concentration of 750 p.p.m. against property of bitterness.; summary of the method: as §1
Homo sapiens [21] = organism: Homo sapiens; test: Sensory evaluation was done for sweetness at a concentration of 750 p.p.m. against compound potency calculated on a molar basis.; summary of the method: as §2
Homo sapiens [22] = organism: Homo sapiens; test: Sensory evaluation was done for sweetness at a concentration of 750 p.p.m. against sample intensity relative to 10% sucrose.; summary of the method: as §2
Homo sapiens [23] = organism: Homo sapiens; test: Sensory evaluation was done for sweetness at a concentration of 750 p.p.m. against compound potency calculated on weight basis.; summary of the method: as §2
Homo sapiens [24] = organism: Homo sapiens; test: Sensory evaluation was done at a concentration of 750 p.p.m. against other properties.; summary of the method: as §1
Homo sapiens [25] = organism: Homo sapiens; test: Sensory evaluation was done for sweetness at a concentration of 500 p.p.m. against compound potency calculated on a molar basis.; summary of the method: as §2
Homo sapiens [26] = organism: Homo sapiens; test: Sensory evaluation was done at a concentration of 500 p.p.m. against other properties.; summary of the method: as §1
Homo sapiens [27] = organism: Homo sapiens; test: Sensory evaluation was done at a concentration of 500 p.p.m. against property of bitterness.; summary of the method: as §1
Homo sapiens [28] = organism: Homo sapiens; test: Sensory evaluation was done for sweetness at a concentration of 500 p.p.m. against sample intensity relative to 10% sucrose.; summary of the method: as §2
Homo sapiens [29] = organism: Homo sapiens; test: Sensory evaluation was done at a concentration of 500 p.p.m. against property of sweetness.; summary of the method: as §1
Homo sapiens [30] = organism: Homo sapiens; test: Sensory evaluation was done for sweetness at a concentration of 500 p.p.m. against compound potency calculated on weight basis.; summary of the method: as §2

C=C1C[C@@]23CC[C@H]4[C@@](C)(CCC[C@@]4(C)C(=O)OCCC(N)C(=O)O)[C@@H]2CC[C@]1(O[C@@H]1O[C@@H](CO)[C@@H](O)[C@H](O)[C@@H]1O[C@@H]1O[C@@H](CO)[C@@H](O)[C@H](O)[C@@H]1O)C3 (some centres not stated) gave a Sensory evaluation (Homo sapiens [1]) of 35, a Sensory evaluation (Homo sapiens [2]) of 60 and a Pm (Homo sapiens [3]) of 420. The Sensory evaluation (Homo sapiens [4]) was 5, the Pw (Homo sapiens [5]) was 200 and the Ip (Homo sapiens [6]) was 1.2.

In the case of C=C1C[C@@]23CC[C@H]4[C@@](C)(CCC[C@@]4(C)C(=O)OCCCP(=O)([O-])O)[C@@H]2CC[C@]1(O[C@@H]1O[C@@H](CO)[C@@H](O)[C@H](O)[C@@H]1O[C@@H]1O[C@@H](CO)[C@@H](O)[C@H](O)[C@@H]1O)C3.[Na+], the Pm (Homo sapiens [7]) was 280, the Sensory evaluation (Homo sapiens [8]) was 8 and the Sensory evaluation (Homo sapiens [9]) was 5. The Ip (Homo sapiens [10]) was 0.8, the Pw (Homo sapiens [11]) was 120 and the Sensory evaluation (Homo sapiens [12]) was 87.

C=C1C[C@@]23CC[C@H]4[C@@](C)(CCC[C@@]4(C)C(=O)OC(CCN)C(=O)O)[C@@H]2CC[C@]1(O[C@@H]1O[C@@H](CO)[C@@H](O)[C@H](O)[C@@H]1O[C@@H]1O[C@@H](CO)[C@@H](O)[C@H](O)[C@@H]1O)C3 (some centres not stated) gave a Pm (Homo sapiens [7]) of 360, a Sensory evaluation (Homo sapiens [8]) of 18 and a Sensory evaluation (Homo sapiens [9]) of 3. It also gave an Ip (Homo sapiens [10]) of 1.1, a Pw (Homo sapiens [11]) of 170 and a Sensory evaluation (Homo sapiens [12]) of 79.

Work on CC1=CC(=O)NS(=O)(=O)O1 [ACESULFAME] yielded a Pw (Homo sapiens [13]) of 100, an Ip (Homo sapiens [14]) of 1 and a Sensory evaluation (Homo sapiens [15]) of 1. The Pm (Homo sapiens [16]) was 55, the Sensory evaluation (Homo sapiens [17]) was 16 and the Sensory evaluation (Homo sapiens [18]) was 83.

COC(=O)[C@H](Cc1ccccc1)NC(=O)[C@@H](N)CC(=O)O [ASPARTAME] showed a Sensory evaluation (Homo sapiens [19]) of 100, a Sensory evaluation (Homo sapiens [20]) of 0 and a Pm (Homo sapiens [21]) of 85. The Ip (Homo sapiens [22]) was 1, the Pw (Homo sapiens [23]) was 130 and the Sensory evaluation (Homo sapiens [24]) was 0.

With C=C1C[C@@]23CC[C@H]4[C@@](C)(CCC[C@@]4(C)C(=O)O[C@@H]4O[C@H](CO)[C@@H](O)[C@H](O)[C@H]4O)[C@@H]2CC[C@]1(O[C@@H]1O[C@H](CO)[C@@H](O)[C@H](O)[C@H]1O[C@@H]1O[C@H](CO)[C@@H](O)[C@H](O)[C@H]1O)C3 [STEVIOSIDE] the Pm (Homo sapiens [25]) was 440, the Sensory evaluation (Homo sapiens [26]) was 8 and the Sensory evaluation (Homo sapiens [27]) was 30. For the same molecule, the Ip (Homo sapiens [28]) was 0.9, the Sensory evaluation (Homo sapiens [29]) was 62 and the Pw (Homo sapiens [30]) was 190.

C=C1C[C@@]23CC[C@H]4[C@@](C)(CCC[C@@]4(C)C(=O)[O-])[C@@H]2CC[C@]1(O[C@@H]1O[C@@H](CO)[C@@H](O)[C@H](O)[C@@H]1O[C@@H]1O[C@@H](CO)[C@@H](O)[C@H](O)[C@@H]1O)C3.[Na+] [Steviolbioside] showed a Pw (Homo sapiens [13]) of 100, an Ip (Homo sapiens [14]) of 1 and a Sensory evaluation (Homo sapiens [15]) of 0. It also gave a Pm (Homo sapiens [16]) of 190, a Sensory evaluation (Homo sapiens [17]) of 35 and a Sensory evaluation (Homo sapiens [18]) of 65.

Reference: ChEMBL document CHEMBL1123134, “Diterpenoid sweeteners. Synthesis and sensory evaluation of stevioside analogues with improved organoleptic properties” (1985)
